Source: PubChem BioAssay
Activity calls are given as the source filed them.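 How the source made its calls, unless noted: active means Her2 level under about 52% in both replicate screens, with viability over 70% of control (limit read from the data); inconclusive means Her2 under the limit in one screen only, or viability under 70%; inactive means Her2 level above the set limit.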

Columns and labels:
[1] = Her2 expression decrease, cell viability multiplex – SKBR3 breast tumor cells, AlphaScreen, ATP viability, primary screen (AID 461); details: SKBR3 Her2 protein level, 18-24 h, measured here: SKBR3 viability, ATP luminescence, at 10 µM;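 on Her2 level: lower value means less Her2 protein in the cells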;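 on viability: percent of carrier control wells set as 100% viability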
[2] = biological target: Receptor tyrosine-protein kinase erbB-2 (Homo sapiens) (UniProt P04626); assay: as above; details: 18-24 h, at 10 µM, stronger effect = lower value
[3] = reduced viability of SK-BR-3 breast cancer cells – cell-based, 24 h, human, pilot screen (AID 572;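 active means viability at or below 10% of carrier control in both of two separate runs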;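 further: compound exposure lasted between 18 and 24 h rather than exactly 24 h; 100% = carrier-treated control wells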); details: SK-BR-3 viability, CellTiter-Glo luminescence, at 10 µM, stronger effect = lower value
[4] = HUVEC growth inhibition – cell-based, human, primary screen (AID 575;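 active means viability at or below 30% in both replicate assays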;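 further: 100% = median of untreated cell wells with 0.1% DMSO on each plate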); details: HUVEC proliferation, CellTiter-Glo luminescence, 72 h; at 10 µM; stronger effect = lower value
Procedure, shortened: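 Assay system: Primary human umbilical vein endothelial cells | Quantity: 1250 cells per well | Medium: Supplemented EBM, 2% fetal bovine serum | Detection: CellTiter-Glo luminescence measuring cellular ATP | Read-out: % viability vs DMSO wells | Plate: Collagen-coated 384-well format | Times: 72 h exposure, 37 °C, 5% CO2, 30 min RT equilibration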

[5] = H69AR cell proliferation blockers – human, duplicate replicates, primary screen (AID 580;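 active means viability at or under a set limit in both replicates, limit being median viability minus 3 SD, cut at about 48% in these data, passing the limit was not always enough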;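 further: 100% = mean luminescence of untreated wells and 0% = no signal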); details: H69AR lung tumor cells viability, ATP luminescence, 72 h; at 10 µM; stronger effect = lower value
[6] = MRP1 drug-resistance reversers in H69AR cells – cell-based, doxorubicin co-treatment, pilot screen (AID 601;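 active means viability loss from added drug above about 55%, and viability with drug at most 40%, in both replicates, limit read from the data, passing the limit was not always enough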); details: CellTiter-Glo, 72 h, at 10 µM; for differential viability (reversal): stronger effect = higher value
[7] = yeast transport mutant growth inhibition pilot in 384-well plates, post-Golgi transport modulator project (AID 636; in the data active means inhibition above about 31%); details: absorbance 615 nm, about 18 h, stronger effect = higher value
[8] = growth suppression of yeast trafficking mutant, preliminary HTS, modulators of trafficking downstream of Golgi apparatus project, 1536-format plate, OD 615 nm (AID 637; in the data active means inhibition above about 30%); details: yeast transport mutant growth, absorbance 615 nm, 18 h; stronger effect = higher value
[9] = H69AR cells + 2 uM doxorubicin, measured here: viability with 2 uM doxorubicin, stronger effect = lower value
[10] = H69AR cells, compound alone cytotoxicity

Receptor tyrosine-protein kinase erbB-2 (Homo sapiens), sequence (P04626 whole entry, looked up): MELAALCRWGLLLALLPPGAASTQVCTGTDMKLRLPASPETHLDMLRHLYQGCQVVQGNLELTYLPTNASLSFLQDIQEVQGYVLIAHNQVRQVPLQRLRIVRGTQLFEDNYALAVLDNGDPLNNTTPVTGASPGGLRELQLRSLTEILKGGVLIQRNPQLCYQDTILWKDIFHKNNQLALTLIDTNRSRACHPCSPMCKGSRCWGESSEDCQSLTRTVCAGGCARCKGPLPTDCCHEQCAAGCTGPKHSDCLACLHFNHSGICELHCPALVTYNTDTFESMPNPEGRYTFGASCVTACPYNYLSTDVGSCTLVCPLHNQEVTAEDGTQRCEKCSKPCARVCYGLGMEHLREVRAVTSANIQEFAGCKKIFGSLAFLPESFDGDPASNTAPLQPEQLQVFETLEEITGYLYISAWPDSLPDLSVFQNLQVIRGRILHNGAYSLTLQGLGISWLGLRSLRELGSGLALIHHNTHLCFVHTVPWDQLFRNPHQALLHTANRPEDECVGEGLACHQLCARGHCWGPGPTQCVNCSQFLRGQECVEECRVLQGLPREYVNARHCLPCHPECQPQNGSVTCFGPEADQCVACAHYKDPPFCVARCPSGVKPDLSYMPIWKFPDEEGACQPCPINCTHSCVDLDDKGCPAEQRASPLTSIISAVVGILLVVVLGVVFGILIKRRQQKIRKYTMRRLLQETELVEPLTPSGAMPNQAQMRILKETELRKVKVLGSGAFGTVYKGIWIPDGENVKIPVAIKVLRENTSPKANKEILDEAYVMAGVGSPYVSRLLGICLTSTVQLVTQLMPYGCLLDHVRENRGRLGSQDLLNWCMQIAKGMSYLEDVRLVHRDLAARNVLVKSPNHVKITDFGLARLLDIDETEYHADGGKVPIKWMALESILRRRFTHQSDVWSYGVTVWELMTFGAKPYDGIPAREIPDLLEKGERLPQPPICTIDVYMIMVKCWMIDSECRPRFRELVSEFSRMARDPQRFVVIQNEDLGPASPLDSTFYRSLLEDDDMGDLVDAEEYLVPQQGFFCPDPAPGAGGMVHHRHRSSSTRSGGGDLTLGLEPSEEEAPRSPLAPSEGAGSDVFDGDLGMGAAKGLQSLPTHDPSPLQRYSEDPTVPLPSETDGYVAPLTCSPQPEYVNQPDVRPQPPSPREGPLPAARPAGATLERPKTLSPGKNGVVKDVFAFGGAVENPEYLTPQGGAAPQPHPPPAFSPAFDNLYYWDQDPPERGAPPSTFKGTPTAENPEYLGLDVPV

SMILES	viability [1]	Her2 level [2]	viability [3]	viability [4]	viability [5]	differential viability (reversal) ([6]; H69AR cells + 2 uM doxorubicin)	viability [6, 9]	viability [6, 10]	inhibition [7]	inhibition [8]
C=CCOc1nc(N(C)C)nc(N(C)C)n1	92.5%	87% (inactive)	92.5% (inactive)	93.9% (inactive)	98.2% (inactive)	9.33% (inactive)	88.8%	98.2%	-4.67% (inactive)	1.31% (inactive)
O=C(CCN1C(=O)COc2ccccc21)NCCN1CCN(c2cccc(Cl)c2)CC1	94.5%	84% (inactive)	94.5% (inactive)	90.9% (inactive)	83.8% (inactive)	-11.3% (inactive)	95.1%	83.8%	-1.04% (inactive)	-3.33% (inactive)
CCOC(=O)c1ccc(N2C(=O)CC(NC3CCN(C(=O)c4ccc(F)cc4)CC3)C2=O)cc1 (stereo not given)	102%	126% (inactive)	102% (inactive)	103% (inactive)	110% (inactive)	14% (inactive)	96%	110%	1.45% (inactive)	-5% (inactive)
CCCn1c(C)cc(C(=O)COc2ncnc3sccc23)c1C	89%	98.5% (inactive)	89% (inactive)	74.1% (inactive)	63.8% (inactive)	-18.6% (inactive)	82.3%	63.8%	1.3% (inactive)	-11.8% (inactive)
C1CCC2=NCCCN2CC1	122%	87.5% (inactive)	122% (inactive)	100% (inactive)	107% (inactive)	8.22% (inactive)	98.4%	107%	-7.33% (inactive)	-1.9% (inactive)
CN(C)S(=O)(=O)c1ccc2c(c1)C(CC(=O)O)OC2=O (stereo not given)	94%	96.5% (inactive)	94% (inactive)	111% (inactive)	96.1% (inactive)	-0.855% (inactive)	96.9%	96.1%	-1.6% (inactive)	17.1% (inactive)
CCOC(=O)N1CCN(c2c(NCCCOC(C)C)c(=O)c2=O)CC1	97.5%	90% (inactive)	97.5% (inactive)	86.8% (inactive)	97.5% (inactive)	7.67% (inactive)	89.8%	97.5%	-3.47% (inactive)	-0.98% (inactive)
O=C(CCSc1nnc(-c2ccncc2)o1)Nc1ccccc1	90.5%	80.5% (inactive)	90.5% (inactive)	108% (inactive)	100% (inactive)	10.3% (inactive)	89.8%	100%	-0.79% (inactive)	5.27% (inactive)
COc1cc(N2C(=O)CSC23C(=O)Nc2ccccc23)cc(OC)c1OC (stereo not given)	95.5%	105% (inactive)	95.5% (inactive)	79.7% (inactive)	95.7% (inactive)	7.86% (inactive)	87.8%	95.7%	-1.97% (inactive)	-5.81% (inactive)
Cc1ccc(C)c2[nH]c(=O)c(CN(CCN3CCCC3)C(=O)Nc3cccc(Cl)c3)cc12	87%	84% (inactive)	87% (inactive)	15.6% (active)	26.6% (active)	-6.23% (inactive)	32.8%	26.6%	-8.22% (inactive)	-0.32% (inactive)
CCOC(=O)C(CCc1nnc(N)s1)C(=O)OCC	87.5%	89% (inactive)	87.5% (inactive)	110% (inactive)	108% (inactive)	12.8% (inactive)	95.2%	108%	-4.53% (inactive)	-0.48% (inactive)
CC(C)CCn1c(=O)c2ccccc2n2c(CN(C)Cc3ccccc3)nnc12	83.5%	100% (inactive)	83.5% (inactive)	70.3% (inactive)	84.4% (inactive)	72.3% (active)	12.1%	84.4%	-6.08% (inactive)	11.3% (inactive)
O=C1CN(C(=O)CN2CCCC2)C(c2ccccc2)c2cc(Br)ccc2N1 (stereo not given)	94%	91% (inactive)	94% (inactive)	75.8% (inactive)	102% (inactive)	4.63% (inactive)	97.2%	102%	-4.67% (inactive)	1.61% (inactive)
COc1ccc(C2C(C(=O)c3sc(C)nc3C)=C(O)C(=O)N2CCN(C)C)cc1OC (stereo not given)	108%	111% (inactive)	108% (inactive)	99.3% (inactive)	86.7% (inactive)	-8.1% (inactive)	94.8%	86.7%	-2.27% (inactive)	-2.79% (inactive)
N#Cc1c(N)nc2c(c1-c1ccncc1)CCCCC2	102%	86.5% (inactive)	102% (inactive)	78.2% (inactive)	90.7% (inactive)	-3.37% (inactive)	94%	90.7%	-4.4% (inactive)	4.43% (inactive)
FC(F)(F)c1cccc(N2CCN(Cc3cccnc3)CC2)c1	90.5%	99.5% (inactive)	90.5% (inactive)	101% (inactive)	110% (inactive)	25.3% (inactive)	84.9%	110%	-0.4% (inactive)	-1.61% (inactive)

SMILES	viability [1]	Her2 level [2]	viability [3]	viability [4]	viability [5]	differential viability (reversal) ([6]; H69AR cells + 2 uM doxorubicin)	viability [6, 9]	viability [6, 10]	inhibition [7]	inhibition [8]
O=c1c2ccccc2nnn1CSc1nnc2sc3ccccc3n12	95%	64% (inactive)	95% (inactive)	92.8% (inactive)	77.5% (inactive)	9.79% (inactive)	67.7%	77.5%	-9.04% (inactive)	-1.43% (inactive)
COc1ccc(CCNC(=O)C2CC(=O)N(c3ccccc3)C2)cc1OC (stereo not given)	124%	99.5% (inactive)	124% (inactive)	89.7% (inactive)	91.5% (inactive)	1.51% (inactive)	90%	91.5%	-2.47% (inactive)	-1.8% (inactive)
COc1ccccc1NC(=O)C1=C(C)Nc2nc(CCCO)nn2C1c1cccnc1 (stereo not given)	132%	94.5% (inactive)	132% (inactive)	95.7% (inactive)	96.2% (inactive)	11% (inactive)	85.2%	96.2%	-6.36% (inactive)	-3.81% (inactive)
CCOC(=O)N1CCN(c2c(N3CCc4ccccc4C3)c(=O)c2=O)CC1	87%	86% (inactive)	87% (inactive)	99.9% (inactive)	91.7% (inactive)	6.33% (inactive)	85.4%	91.7%	-2% (inactive)	-3.11% (inactive)
Cc1nn(C)c(C)c1S(=O)(=O)N1CCCC(C(=O)N2CCN(c3ccc(Cl)cc3)CC2)C1 (stereo not given)	102%	70% (inactive)	102% (inactive)	87.7% (inactive)	88.3% (inactive)	19.3% (inactive)	69%	88.3%	-2.43% (inactive)	3.49% (inactive)
O=c1sc(Nc2ccccc2)nc2ccsc12	96.5%	47% (active)	96.5% (inactive)	60.4% (inactive)	75.9% (inactive)	-2.11% (inactive)	78%	75.9%	-8.16% (inactive)	-3% (inactive)
COc1ccc(C2CC(=O)C3=C(C2)Nc2ccccc2N(C(=O)C2CC2)C3c2cccnc2)cc1OC (stereo not given)	99.5%	96.5% (inactive)	99.5% (inactive)	89% (inactive)	97.9% (inactive)	1.81% (inactive)	96.1%	97.9%	-0.79% (inactive)	-1.67% (inactive)
CCOC(=O)CNC(=O)Nc1nnc(-c2ccc(OCC)cc2)o1	99%	92% (inactive)	99% (inactive)	105% (inactive)	98.3% (inactive)	8% (inactive)	90.3%	98.3%	-1.08% (inactive)	-3.02% (inactive)
CCOC(=O)c1cccc(NC(=O)CSc2nc3ccccc3c(=O)n2CC)c1	87%	79% (inactive)	87% (inactive)	65% (inactive)	71.1% (inactive)	4.1% (inactive)	67%	71.1%	-3.95% (inactive)	0.48% (inactive)
Cc1ccccc1-c1nc(Cc2ccccc2)no1	77.5%	97.5% (inactive)	77.5% (inactive)	104% (inactive)	102% (inactive)	19.1% (inactive)	82.5%	102%	-0.51% (inactive)	-3.33% (inactive)
CCOC(=O)N1CCN(C(=O)CSc2nnc(-c3cc(OC)cc(OC)c3)o2)CC1	86.5%	75.5% (inactive)	86.5% (inactive)	92.7% (inactive)	85.7% (inactive)	-3.85% (inactive)	89.5%	85.7%	-5.66% (inactive)	-1% (inactive)
c1ccc2c(Cn3ccnc3)c[nH]c2c1	109%	114% (inactive)	109% (inactive)	85.3% (inactive)	86% (inactive)	-5.34% (inactive)	91.4%	86%	-5.19% (inactive)	-2.62% (inactive)
O=C(CNc1ccc(Oc2ccccc2)cc1)N1CCOCC1	92.5%	95.5% (inactive)	92.5% (inactive)	92.1% (inactive)	105% (inactive)	4.96% (inactive)	100%	105%	-7.81% (inactive)	6.98% (inactive)
CCOC(=O)c1ccc(Oc2nc(SC)nc(N(C)C)n2)cc1	73.5%	100% (inactive)	73.5% (inactive)	85% (inactive)	107% (inactive)	2.66% (inactive)	105%	107%	-1.54% (inactive)	-8.17% (inactive)
COc1ccccc1-c1nc(C#N)c(N2CCN(c3ccccc3)CC2)o1	104%	79.5% (inactive)	104% (inactive)	70.4% (inactive)	89.8% (inactive)	10.2% (inactive)	79.6%	89.8%	-3.68% (inactive)	3.65% (inactive)
O=C(COC(=O)C1CC(=O)N(c2ccccc2)C1)c1ccccc1 (stereo not given)	99.5%	107% (inactive)	99.5% (inactive)	101% (inactive)	86.6% (inactive)	-9.89% (inactive)	96.5%	86.6%	4.1% (inactive)	-6.67% (inactive)
